Source: paper PMC3834432 (Toxicological Research, 2012)

Assay: Micro-SPECT/CT imaging
Assay type: in vivo
Conditions: normal female ICR mice; 37 MBq i.v.; SPECT image at 30 min post injection
In short: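 Female ICR mice, obtained at 7 weeks old from a specific pathogen-free colony, were held three weeks for quarantine and adaptation. Housing was 23 ± 2 °C, 50 ± 5% humidity, 12 h light/dark, with diet and water ad libitum. Under 2% isoflurane, lying prone, mice were imaged on a small-animal SPECT/CT with a single-pinhole high-sensitivity mouse collimator.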

Substance | Blood clearance (SPECT image, words) | Excretion / clearance from the body (SPECT image, words)
Gly-Gly-Gly [^99mTc-tricarbonyl-Gly(3)] | fast blood clearances | good clearance property in vivo
Gly-Gly- Gly-Gly-Gly [^99mTc-tricarbonyl-Gly(5)] | fast blood clearance | –
